From BindingDB's records for doi:10.1021/jm0010217 (Menarini Ricerche, 2000) come the findings set out here.

What is called Kd is the constant that tells how readily two partners part at equilibrium. High values mean weaker binding, low ones tighter binding.

The target of assay [1] is T1, Substance-K receptor (Homo sapiens, UniProt P21452).
T1 sequence (P21452 whole entry): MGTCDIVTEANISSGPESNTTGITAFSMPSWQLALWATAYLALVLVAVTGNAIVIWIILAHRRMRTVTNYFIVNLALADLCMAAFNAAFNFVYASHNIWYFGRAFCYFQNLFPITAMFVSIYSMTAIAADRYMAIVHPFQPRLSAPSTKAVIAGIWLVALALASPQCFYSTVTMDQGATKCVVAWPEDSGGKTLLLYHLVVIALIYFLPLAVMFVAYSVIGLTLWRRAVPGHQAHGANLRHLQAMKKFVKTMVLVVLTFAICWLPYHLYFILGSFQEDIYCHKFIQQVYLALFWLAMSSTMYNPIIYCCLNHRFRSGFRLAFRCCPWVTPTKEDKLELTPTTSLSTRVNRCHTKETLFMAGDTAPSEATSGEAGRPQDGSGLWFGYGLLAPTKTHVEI
The assay can be described thus: Compound was evaluated for Kd value against [3H]-SR- 48968 on the Wild-type tachykinin receptor 2.

The target of assay [2] is T2, Substance-K receptor (Homo sapiens, UniProt P21452, F270A).
T2 sequence (P21452 whole entry): T1 sequence (P21452 whole entry)
Kind of assay: Compound was evaluated for Kd value against [3H]-SR- 48968 on the Phe270Ala mutated human NK-2 receptor.

The target in assay [3] is T3, Substance-K receptor (Homo sapiens, UniProt P21452, Y266F).
T3 sequence (P21452 whole entry): T1 sequence (P21452 whole entry)
Kind of assay: Compound was evaluated for Kd value against [3H]-SR- 48968 on the Tyr266Phe mutated human NK-2 receptor.

For assay [4], the target named is T4, Substance-K receptor (Homo sapiens, UniProt P21452, Y206F).
T4 sequence (P21452 whole entry): T1 sequence (P21452 whole entry)
Kind of assay: Compound was evaluated for Kd value against [3H]-SR- 48968 on the Tyr206Phe mutated human NK-2 receptor.

Assay [5] addresses T1, Substance-K receptor. Kind of assay: Compound was evaluated for Kd value against [125I]NKA on the Wild-type tachykinin receptor 2.
Assay [6] concerns the target T4, Substance-K receptor. Kind of assay: Compound was evaluated for Kd value against [125I]-NKA on the Tyr206Phe mutated human NK-2 receptor.
The target of assay [7] is T3, Substance-K receptor. Kind of assay: Compound was evaluated for Kd value against [125I]NKA on the Tyr266Phe mutated human NK-2 receptor.
The target in assay [8] is T1, Substance-K receptor. Kind of assay: (§1) Compound was evaluated for Kd value against [3H]-SR- 48968 on the Tyr206Ala mutated human NK-2 receptor.
For assay [9], the target named is T5, Substance-K receptor (Homo sapiens, UniProt P21452, Y206A).
T5 sequence (P21452 whole entry): T1 sequence (P21452 whole entry)
The assay is described as §1.

Assay [10] has as its target T4, Substance-K receptor. Kind of assay: Compound was evaluated for Kd value against [125I]NKA on the Tyr206Phe mutated human NK-2 receptor. In short, it runs like this: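 Human NK-2 receptor carrying the point mutation, transfected into CHO cells. Radioligand binding with [125I]NKA.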

SMILES strings stand for the structures. Bridge positions count the residues as written; N and C are the ends. Square brackets hold non-standard residues; d marks the D form. Peptide text beside a SMILES is read from it. * marks the point of attachment. NH(β-GlcNAc) = CC(=O)N[C@@H]1[C@@H](O)[C@H](O)[C@@H](CO)O[C@H]1N*; Dap = NC[C@H](N)C(=O)O

With `CC(=O)N[C@@H]1[C@@H](O)[C@H](O)[C@@H](CO)O[C@H]1NC(=O)C[C@@H]1NC(=O)[C@H](CC(C)C)NC(=O)[C@@H]2CNC(=O)C[C@H](NC1=O)C(=O)N[C@@H](Cc1c[nH]c3ccccc13)C(=O)N[C@@H](Cc1ccccc1)C(=O)N2` (cyclo(D(NH(β-GlcNAc))DWF[Dap]L); lactam 2-5), the Kd on Substance-K receptor [1] worked out at 4.4 nM; at Substance-K receptor [2] it was 291 nM; at Substance-K receptor [3], 48 nM; on Substance-K receptor [4], 1.9 nM; on Substance-K receptor [5] it was 2.1 nM; at Substance-K receptor [6], 3.1 nM. For the same compound, the values for the Kd on Substance-K receptor [7] and at Substance-K receptor [8] were 26 nM and over 1000 nM, respectively.

As for `O=C1CCC(=O)N[C@@H](Cc2c[nH]c3ccccc23)C(=O)N[C@@H](Cc2ccccc2)C(=O)N[C@H](Cc2ccccc2)CN1` [MEN-11558], the Kd was determined as 10 nM at Substance-K receptor [1]; 208 nM on Substance-K receptor [2]; 48 nM at Substance-K receptor [3]; 1.3 nM on Substance-K receptor [4]; 2.7 nM at Substance-K receptor [5]; 34 nM on Substance-K receptor [7]. Also, the Kd at Substance-K receptor [9] is 1960 nM; at Substance-K receptor [10], 3.6 nM.
